Test results as given in ChEMBL document CHEMBL4680070, “A second generation of 1,2,4-oxadiazole derivatives with enhanced solubility for inhibition of 3-hydroxykynurenine transaminase (HKT) from Aedes aegypti” (RSC Med Chem, 2021).
Active and inactive are the calls of the source. The rule behind the calls is not given here.

Tests used:
[1] = Inhibition of recombinant Aedes aegypti RecLab N-terminal Trx-fused/His6-tagged 3-hydroxykynurenine transaminase H360M mutant expressed in Escherichia coli Rosetta 2 (DE3) assessed as reduction in conversion of 3-hydroxy kynurenine to xanthurenic-acid using 3-D,L hydroxy kynurenine as substrate preincubated with PLP cofactor and enzyme and 30 mins later incubated with 3-D,L-HK and measured after 5 mins by microplate reader assay
Procedure, shortened: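 Recombinant AeHKT (2 μg) in 200 mM HEPES/100 mM NaCl with 2 mM 3-D,L-HK, 2 mM sodium pyruvate and 40 μM PLP. Reaction ran 5 min at 50 °C and was stopped with 10 mM FeCl3 in 0.1 M HCl. The XA–Fe3+ complex was read at 570 nm, and XA was quantified against a calibration curve. Run in duplicate.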

[2] = biological target: 3-hydroxykynurenine transaminase (Aedes aegypti) (UniProt Q0IG34); experiment: Competitive inhibition of Aedes aegypti 3-hydroxykynurenine transaminase at 300 uM using varying level of 3-D,L hydroxy kynurenine as substrate by Lineweaver-Burk plot analysis
Sequence of 3-hydroxykynurenine transaminase (Aedes aegypti) (Q0IG34 whole entry): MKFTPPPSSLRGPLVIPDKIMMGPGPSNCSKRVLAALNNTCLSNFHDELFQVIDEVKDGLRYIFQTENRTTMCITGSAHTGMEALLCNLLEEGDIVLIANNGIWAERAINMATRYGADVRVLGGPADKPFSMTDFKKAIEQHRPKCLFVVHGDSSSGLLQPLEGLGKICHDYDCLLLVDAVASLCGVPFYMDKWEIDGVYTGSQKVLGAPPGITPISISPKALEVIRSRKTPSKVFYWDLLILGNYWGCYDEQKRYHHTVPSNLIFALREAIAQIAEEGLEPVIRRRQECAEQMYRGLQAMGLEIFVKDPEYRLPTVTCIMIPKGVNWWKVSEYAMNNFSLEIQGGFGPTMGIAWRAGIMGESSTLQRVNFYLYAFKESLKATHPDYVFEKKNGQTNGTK

Structure (SMILES)	IC50 [1] [µM]	inhibition [2]
O=C(O)CCc1nc(-c2ccccc2)no1	139	Active
Cc1ccccc1-c1noc(CCC(=O)O)n1	339	–
O=C(O)CCCc1nc(-c2ccc(Br)cc2)no1	110	–
O=C(O)CCCc1nc(-c2cccc3ccccc23)no1	63	–
O=C(O)CCc1nc(-c2ccccc2Cl)no1	77	–
O=C(O)CCCc1nc(-c2ccc(Cl)cc2)no1	294	–
O=C(O)CCCc1nc(-c2ccc(I)cc2)no1	42	–
O=C(O)CCCc1nc(-c2ccccc2)no1	72	–
O=C(O)CCc1nc(-c2ccc(Cl)c(Cl)c2)no1	86	–
O=C(O)CCc1nc(-c2cccs2)no1	68	–
Cc1cccc(-c2noc(CCCC(=O)O)n2)c1	54	–
O=C(O)CCCc1nc(-c2ccc3c(c2)OCO3)no1	87	–
O=C(O)CCCc1nc(-c2ccc(C(F)(F)F)cc2)no1	70	–
O=C(O)CCc1nc(-c2ccc3c(c2)OCO3)no1	83	–
O=C(O)CCc1nc(-c2cccc([N+](=O)[O-])c2)no1	85	–
COc1cccc(-c2noc(CCC(=O)O)n2)c1	157	–
O=C(O)CCc1nc(-c2ccccc2F)no1	116	–
O=C(O)CCc1nc(-c2ccco2)no1	84	–
O=C(O)CCc1nc(-c2cccc(Br)c2)no1	61	–
COc1ccc(-c2noc(CCCC(=O)O)n2)cc1	101	–
O=C(O)CCCc1nc(-c2ccc(Cl)c(Cl)c2)no1	64	–

Results, then the compound that gave them:

IC50 [1] [µM]	inhibition [2]	Structure (SMILES)
88	–	Cc1ccc(-c2noc(CCCC(=O)O)n2)cc1
76	–	O=C(O)CCc1nc(-c2ccc([N+](=O)[O-])cc2)no1
119	–	O=C(O)CCc1nc(-c2ccc(Br)cc2)no1
124	–	O=C(O)CCc1nc(-c2ccc(F)cc2)no1
42	–	O=C(O)CCc1nc(-c2ccc(C(F)(F)F)cc2)no1
110	–	Cc1cccc(-c2noc(CCC(=O)O)n2)c1
73	–	Cc1ccc(-c2noc(CCC(=O)O)n2)cc1
35	–	COc1ccc(-c2noc(CCC(=O)O)n2)cc1
85	–	O=C(O)CCc1nc(-c2ccc(Cl)cc2)no1
